Assay results as given in PubChem BioAssay AID602218 (Southern Research Specialized Biocontainment Screening …, 2012).
Records with an inconclusive call do not appear. Activity calls are given as the source filed them.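 The calls were made as follows: active = inhibition of at least 30% at any tested concentration; inactive = the rest, inconclusive results apart.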

The compounds below were run against M18 aspartyl aminopeptidase (Plasmodium falciparum 3D7) (assay: inhibition of malaria M18 aspartyl aminopeptidase – biochemical, QFRET fluorogenic substrate, set 2, counter-screen for PfM17LAP inhibitor project, dose response (AID 602218)). Details: recombinant PfM18AAP, H-Glu-NHMec fluorogenic cleavage.
Summary of the method: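 timing = 90 min reaction, room temperature | test system = purified recombinant Plasmodium falciparum M18 aspartyl aminopeptidase (rPFM18AAP) | also added = 0.1 mM H-Glu-NHMec substrate | medium = Tris-HCl buffer pH 7.5 with 2 mM CoCl2, 2% DMSO | measured by = fluorescence at 370/460 nm | evaluation = percent inhibition versus controls, IC50 by four-parameter logistic fit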

IC50 [µM] | SMILES
40.2 | CCCCOc1ccc(CC(=O)N(C)O)cc1
18 | CCCCCCCCCC(=O)NO
14.6 | COc1ccc(CCCC(=O)NO)cc1
8.93 | O=C(Cc1ccc2c(c1)CCCC2)NO
10.1 | O=C(NO)c1cccc2ccccc12
65.4 | CCCCOc1ccc(CNc2c(N(C)O)c(=O)c2=O)cc1
10 | CCCCOc1ccc(CC(=O)NO)cc1
12.7 | CCCCOc1ccc(C(=O)NO)cc1
29.2 | CN(O)C(=O)Cc1ccc(OCc2ccccc2)cc1
33.6 | Cc1ccc(CC(=O)NO)cc1
16.4 | COc1ccc(CC(=O)NO)cc1
9.64 | O=C(Cc1ccc(OCc2ccccc2)cc1)NO
54.6 | CC(C)(C(=O)NO)c1ccccc1
18.5 | CCCCOc1ccc(CCC(=O)NO)cc1
11.4 | CC(C)COc1ccc(CC(=O)NO)cc1
13.7 | CCCCc1ccc(CC(=O)NO)cc1
7.13 | O=C(Cc1ccc(Oc2ccccc2)cc1)NO
34.1 | CCOc1ccc(CC(=O)NO)cc1

Same assay, conditions: recombinant PfM18AAP, H-Glu-NHMec fluorogenic cleavage; at 25 µM (top of the series)

inhibition | SMILES
inactive | CCCCOc1ccc(CNc2c(N(O)Cc3ccccc3)c(=O)c2=O)cc1

Same assay, conditions: recombinant PfM18AAP, H-Glu-NHMec fluorogenic cleavage; at 100 µM (top of the series)

inhibition | SMILES
inactive | CCCOc1ccc(CC(=O)OC)cc1
inactive | CCCCOc1ccc(CC(=O)O)cc1
inactive | COC(=O)Cc1ccc(OCCN(C)C)cc1
